Assays:
[1] = target: Serine/threonine-protein kinase N1 (Homo sapiens) (UniProt Q16512); assay: Inhibition of human recombinant PKN1 at 500 nM related to control ULK1
[2] = target: Calcium/calmodulin-dependent protein kinase kinase 2 (Homo sapiens) (UniProt Q96RR4); assay: Inhibition of human recombinant CaMKK2 at 500 nM in presence of ATP by radiometric assay relative to control
[3] = target: Tyrosine-protein kinase receptor UFO (Homo sapiens) (UniProt P30530); assay: Inhibition of human recombinant AXL at 500 nM related to control ULK1
Tyrosine-protein kinase receptor UFO (Homo sapiens), sequence (P30530 whole entry): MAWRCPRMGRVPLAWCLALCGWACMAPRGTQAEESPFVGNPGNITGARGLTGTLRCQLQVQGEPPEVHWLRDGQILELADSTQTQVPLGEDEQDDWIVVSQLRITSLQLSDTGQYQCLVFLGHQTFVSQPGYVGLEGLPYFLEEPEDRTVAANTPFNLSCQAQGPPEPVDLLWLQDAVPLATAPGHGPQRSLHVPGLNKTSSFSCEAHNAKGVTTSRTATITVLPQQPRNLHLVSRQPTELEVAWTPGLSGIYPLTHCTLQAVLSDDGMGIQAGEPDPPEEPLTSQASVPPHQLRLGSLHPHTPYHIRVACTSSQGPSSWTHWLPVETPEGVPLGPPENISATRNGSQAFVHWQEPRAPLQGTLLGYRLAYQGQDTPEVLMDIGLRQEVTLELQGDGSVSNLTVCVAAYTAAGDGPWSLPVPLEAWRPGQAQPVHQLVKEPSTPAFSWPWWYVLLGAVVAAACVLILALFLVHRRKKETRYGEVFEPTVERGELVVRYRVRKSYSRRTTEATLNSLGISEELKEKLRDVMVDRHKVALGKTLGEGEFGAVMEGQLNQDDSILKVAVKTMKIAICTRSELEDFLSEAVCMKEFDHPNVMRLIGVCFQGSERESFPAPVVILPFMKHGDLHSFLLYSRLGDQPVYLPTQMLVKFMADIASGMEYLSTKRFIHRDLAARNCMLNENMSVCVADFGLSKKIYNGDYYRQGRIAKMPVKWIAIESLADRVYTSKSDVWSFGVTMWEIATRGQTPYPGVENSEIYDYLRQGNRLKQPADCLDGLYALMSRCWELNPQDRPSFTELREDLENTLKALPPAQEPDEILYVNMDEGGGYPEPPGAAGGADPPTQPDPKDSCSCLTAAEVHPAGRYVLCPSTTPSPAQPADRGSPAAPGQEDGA
Method in brief: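 Panel of 327 recombinant human kinases, each assayed in vitro by radiometric activity assay in duplicate at a single inhibitor concentration per compound, chosen with reference to its ULK1 inhibition. Activity remaining was expressed as percent of vehicle control, and percent inhibition was calculated as 100 minus percent activity remaining.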

[4] = target: Bone morphogenetic protein receptor type-1B (Homo sapiens) (UniProt O00238); assay: Inhibition of human recombinant BMPR1B at 500 nM in presence of ATP by radiometric assay relative to control
Method in brief: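 Part of a radiometric in vitro activity panel of 327 recombinant human kinases. Each kinase was tested in duplicate at one inhibitor concentration. Activity remaining was expressed as a percentage of the vehicle control, and percent inhibition was taken as 100 minus that value.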

[5] = target: Myosin light chain kinase 2, skeletal/cardiac muscle (Homo sapiens) (UniProt Q9H1R3); assay: Inhibition of human recombinant skMLCK at 500 nM related to control ULK1
Myosin light chain kinase 2, skeletal/cardiac muscle (Homo sapiens), sequence (Q9H1R3 whole entry): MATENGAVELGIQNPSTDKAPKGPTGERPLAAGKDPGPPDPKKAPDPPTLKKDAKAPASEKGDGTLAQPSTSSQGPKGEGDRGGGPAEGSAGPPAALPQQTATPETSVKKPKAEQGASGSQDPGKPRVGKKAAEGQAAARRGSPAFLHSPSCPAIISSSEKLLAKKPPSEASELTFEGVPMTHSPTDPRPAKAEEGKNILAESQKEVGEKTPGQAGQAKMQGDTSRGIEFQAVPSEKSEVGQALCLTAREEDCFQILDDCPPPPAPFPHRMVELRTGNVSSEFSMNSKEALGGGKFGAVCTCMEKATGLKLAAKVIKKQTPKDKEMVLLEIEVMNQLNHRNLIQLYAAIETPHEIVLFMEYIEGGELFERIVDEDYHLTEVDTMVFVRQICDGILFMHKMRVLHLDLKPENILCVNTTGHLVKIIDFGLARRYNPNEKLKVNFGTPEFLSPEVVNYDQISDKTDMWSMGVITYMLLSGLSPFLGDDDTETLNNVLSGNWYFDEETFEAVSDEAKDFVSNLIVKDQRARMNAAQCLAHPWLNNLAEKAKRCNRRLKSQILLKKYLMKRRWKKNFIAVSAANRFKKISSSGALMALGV

[6] = target: Serine/threonine-protein kinase MRCK beta (Homo sapiens) (UniProt Q9Y5S2); assay: Inhibition of human recombinant MRCKb at 15 nM related to control ULK1
Serine/threonine-protein kinase MRCK beta (Homo sapiens), sequence (Q9Y5S2 whole entry): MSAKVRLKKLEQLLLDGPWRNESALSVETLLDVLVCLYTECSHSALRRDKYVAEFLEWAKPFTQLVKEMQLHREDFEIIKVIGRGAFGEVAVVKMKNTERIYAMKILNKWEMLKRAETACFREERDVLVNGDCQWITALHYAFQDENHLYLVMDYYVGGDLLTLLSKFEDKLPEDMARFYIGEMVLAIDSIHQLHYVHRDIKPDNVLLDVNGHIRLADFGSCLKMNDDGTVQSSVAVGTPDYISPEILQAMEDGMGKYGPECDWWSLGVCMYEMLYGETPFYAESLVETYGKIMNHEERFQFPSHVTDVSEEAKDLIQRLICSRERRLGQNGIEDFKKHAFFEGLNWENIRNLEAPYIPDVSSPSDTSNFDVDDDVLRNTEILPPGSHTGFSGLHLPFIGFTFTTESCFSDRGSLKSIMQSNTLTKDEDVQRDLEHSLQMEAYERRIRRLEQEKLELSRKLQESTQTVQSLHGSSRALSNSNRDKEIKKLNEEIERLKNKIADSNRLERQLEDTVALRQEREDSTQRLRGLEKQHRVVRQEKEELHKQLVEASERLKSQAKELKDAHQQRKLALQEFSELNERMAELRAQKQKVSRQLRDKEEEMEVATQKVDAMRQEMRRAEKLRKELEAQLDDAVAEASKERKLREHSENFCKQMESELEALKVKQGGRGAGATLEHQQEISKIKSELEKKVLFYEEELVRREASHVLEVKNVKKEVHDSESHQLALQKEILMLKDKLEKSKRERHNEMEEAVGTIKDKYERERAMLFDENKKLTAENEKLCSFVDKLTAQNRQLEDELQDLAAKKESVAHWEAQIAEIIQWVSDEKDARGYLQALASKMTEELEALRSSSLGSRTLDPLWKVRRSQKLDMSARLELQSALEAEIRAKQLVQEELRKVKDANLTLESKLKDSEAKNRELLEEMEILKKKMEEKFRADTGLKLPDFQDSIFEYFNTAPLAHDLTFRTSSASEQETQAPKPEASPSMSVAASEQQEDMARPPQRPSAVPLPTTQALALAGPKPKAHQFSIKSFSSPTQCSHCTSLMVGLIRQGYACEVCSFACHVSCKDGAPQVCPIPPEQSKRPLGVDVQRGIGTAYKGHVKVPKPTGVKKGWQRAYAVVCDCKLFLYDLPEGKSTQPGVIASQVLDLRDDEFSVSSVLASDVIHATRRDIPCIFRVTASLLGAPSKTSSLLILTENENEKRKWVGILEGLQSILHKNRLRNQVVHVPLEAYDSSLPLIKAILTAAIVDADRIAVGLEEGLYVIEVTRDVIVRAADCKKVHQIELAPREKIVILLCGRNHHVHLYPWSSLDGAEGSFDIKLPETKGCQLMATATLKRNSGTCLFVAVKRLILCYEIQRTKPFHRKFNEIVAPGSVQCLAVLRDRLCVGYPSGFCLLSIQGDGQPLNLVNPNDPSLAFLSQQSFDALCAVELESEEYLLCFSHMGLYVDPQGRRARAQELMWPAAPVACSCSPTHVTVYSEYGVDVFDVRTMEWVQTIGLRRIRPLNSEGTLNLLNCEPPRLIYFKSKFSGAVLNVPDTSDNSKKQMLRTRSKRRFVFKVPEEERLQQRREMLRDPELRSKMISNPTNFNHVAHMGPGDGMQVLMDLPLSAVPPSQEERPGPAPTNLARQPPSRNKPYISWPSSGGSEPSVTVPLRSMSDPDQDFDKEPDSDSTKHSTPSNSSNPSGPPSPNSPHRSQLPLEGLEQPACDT

[7] = target: Glycogen synthase kinase-3 beta (Homo sapiens) (UniProt P49841); assay: Inhibition of human recombinant GSK3B at 15 nM in presence of ATP by radiometric assay relative to control
[8] = target: BDNF/NT-3 growth factors receptor (Homo sapiens) (UniProt Q16620); assay: Inhibition of human recombinant TRKB at 15 nM related to control ULK1
[9] = target: Serine/threonine-protein kinase MRCK beta (Homo sapiens) (UniProt Q9Y5S2); assay: Inhibition of human recombinant MRCKb at 15 nM in presence of ATP by radiometric assay relative to control
[10] = target: T1, Serine/threonine-protein kinase PLK4 (Homo sapiens) (UniProt O00444); assay: Inhibition of human recombinant PLK4 at 15 nM related to control ULK1
T1 sequence (whole entry): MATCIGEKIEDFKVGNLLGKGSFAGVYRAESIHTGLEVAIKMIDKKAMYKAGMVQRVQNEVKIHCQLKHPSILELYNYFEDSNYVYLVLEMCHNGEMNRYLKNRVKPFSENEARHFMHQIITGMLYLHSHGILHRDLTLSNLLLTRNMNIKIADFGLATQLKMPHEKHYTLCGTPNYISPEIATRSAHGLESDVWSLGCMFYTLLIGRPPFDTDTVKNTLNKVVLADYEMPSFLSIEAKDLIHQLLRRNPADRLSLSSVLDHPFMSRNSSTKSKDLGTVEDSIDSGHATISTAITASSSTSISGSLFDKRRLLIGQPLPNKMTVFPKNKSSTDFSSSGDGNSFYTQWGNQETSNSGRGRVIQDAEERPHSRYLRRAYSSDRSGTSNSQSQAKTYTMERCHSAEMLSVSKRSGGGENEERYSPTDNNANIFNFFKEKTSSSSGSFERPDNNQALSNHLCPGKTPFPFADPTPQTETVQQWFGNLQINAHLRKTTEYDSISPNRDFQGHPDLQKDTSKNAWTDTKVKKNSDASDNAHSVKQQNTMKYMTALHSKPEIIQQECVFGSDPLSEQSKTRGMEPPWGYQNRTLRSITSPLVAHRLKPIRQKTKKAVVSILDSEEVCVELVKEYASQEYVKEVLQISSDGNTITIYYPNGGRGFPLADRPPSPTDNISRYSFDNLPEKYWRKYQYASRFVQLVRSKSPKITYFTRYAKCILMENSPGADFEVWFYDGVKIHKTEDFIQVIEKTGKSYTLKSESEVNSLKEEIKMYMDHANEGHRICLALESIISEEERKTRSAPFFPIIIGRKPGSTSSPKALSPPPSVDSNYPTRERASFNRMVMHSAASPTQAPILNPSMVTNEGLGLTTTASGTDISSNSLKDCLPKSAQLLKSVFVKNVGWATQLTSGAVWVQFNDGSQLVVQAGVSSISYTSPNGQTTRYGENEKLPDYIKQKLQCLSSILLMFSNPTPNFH

[11] = target: T2, Interleukin-1 receptor-associated kinase 4 (Homo sapiens) (UniProt Q9NWZ3); assay: Inhibition of human recombinant IRAK4 at 15 nM in presence of ATP by radiometric assay relative to control
T2 sequence (whole entry): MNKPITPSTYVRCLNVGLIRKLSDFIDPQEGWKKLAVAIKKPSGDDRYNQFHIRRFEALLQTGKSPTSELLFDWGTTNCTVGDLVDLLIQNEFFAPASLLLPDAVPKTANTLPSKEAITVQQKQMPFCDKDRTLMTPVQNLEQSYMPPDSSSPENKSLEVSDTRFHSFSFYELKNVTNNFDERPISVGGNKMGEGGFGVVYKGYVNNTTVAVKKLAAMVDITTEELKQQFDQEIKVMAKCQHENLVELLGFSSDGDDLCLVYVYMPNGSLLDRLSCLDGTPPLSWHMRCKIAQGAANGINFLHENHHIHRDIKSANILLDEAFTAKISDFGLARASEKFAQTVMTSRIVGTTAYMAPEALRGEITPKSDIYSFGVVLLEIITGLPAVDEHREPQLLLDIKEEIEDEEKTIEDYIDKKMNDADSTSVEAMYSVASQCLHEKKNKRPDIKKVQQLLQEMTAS

[12] = target: RAC-gamma serine/threonine-protein kinase (Homo sapiens) (UniProt Q9Y243); assay: Inhibition of human recombinant AKT3 at 15 nM related to control ULK1
[13] = target: Non-receptor tyrosine-protein kinase TYK2 (Homo sapiens) (UniProt P29597); assay: Inhibition of human recombinant TYK2 at 15 nM in presence of ATP by radiometric assay relative to control
Non-receptor tyrosine-protein kinase TYK2 (Homo sapiens), sequence (P29597 whole entry): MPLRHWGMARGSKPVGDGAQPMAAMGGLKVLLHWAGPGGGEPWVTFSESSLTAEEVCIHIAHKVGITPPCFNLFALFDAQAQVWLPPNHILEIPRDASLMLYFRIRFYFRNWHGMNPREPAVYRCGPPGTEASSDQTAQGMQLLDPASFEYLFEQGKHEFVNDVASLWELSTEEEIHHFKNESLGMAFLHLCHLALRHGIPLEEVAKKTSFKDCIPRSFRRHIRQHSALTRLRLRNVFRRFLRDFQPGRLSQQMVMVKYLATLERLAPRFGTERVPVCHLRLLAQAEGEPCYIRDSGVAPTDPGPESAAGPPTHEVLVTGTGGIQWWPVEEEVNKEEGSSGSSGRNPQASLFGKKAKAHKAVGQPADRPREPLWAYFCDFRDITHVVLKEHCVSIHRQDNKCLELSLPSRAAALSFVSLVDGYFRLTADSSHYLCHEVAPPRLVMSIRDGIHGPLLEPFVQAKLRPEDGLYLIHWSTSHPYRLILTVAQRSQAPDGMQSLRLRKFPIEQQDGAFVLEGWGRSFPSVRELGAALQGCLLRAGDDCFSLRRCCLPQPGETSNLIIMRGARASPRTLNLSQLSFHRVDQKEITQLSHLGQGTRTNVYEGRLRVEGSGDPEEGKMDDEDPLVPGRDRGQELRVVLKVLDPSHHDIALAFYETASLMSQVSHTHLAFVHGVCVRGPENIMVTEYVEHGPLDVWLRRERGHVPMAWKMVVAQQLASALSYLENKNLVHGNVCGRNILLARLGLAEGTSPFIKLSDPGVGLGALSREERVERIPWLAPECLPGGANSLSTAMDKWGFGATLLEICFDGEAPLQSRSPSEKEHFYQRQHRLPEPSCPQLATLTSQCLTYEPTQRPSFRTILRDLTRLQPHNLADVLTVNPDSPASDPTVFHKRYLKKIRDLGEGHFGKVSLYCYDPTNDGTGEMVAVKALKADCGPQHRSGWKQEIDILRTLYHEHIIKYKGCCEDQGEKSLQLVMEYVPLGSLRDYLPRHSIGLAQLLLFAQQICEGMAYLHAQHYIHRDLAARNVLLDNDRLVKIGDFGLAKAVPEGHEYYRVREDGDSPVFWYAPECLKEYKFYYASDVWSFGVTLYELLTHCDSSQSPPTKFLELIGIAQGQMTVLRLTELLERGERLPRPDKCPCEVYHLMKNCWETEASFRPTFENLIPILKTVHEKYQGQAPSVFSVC

[14] = target: TGF-beta receptor type-2 (Homo sapiens) (UniProt P37173); assay: Inhibition of human recombinant TGFbR2 at 15 nM related to control ULK1
[15] = target: 5'-AMP-activated protein kinase catalytic subunit alpha-2 (Homo sapiens) (UniProt P54646); assay: Inhibition of human recombinant AMPKa2 at 40 nM related to control ULK1
Method in brief: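 Radiometric activity assays in a panel of 327 human recombinant kinases, each run in duplicate at one inhibitor concentration. Activity remaining is expressed as percent of vehicle control, and percent inhibition is calculated as 100% minus percent activity remaining.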

[16] = target: Homeodomain-interacting protein kinase 3 (Homo sapiens) (UniProt Q9H422); assay: Inhibition of human recombinant HIPK3 at 40 nM related to control ULK1
[17] = target: Calcium/calmodulin-dependent protein kinase type II subunit alpha (Homo sapiens) (UniProt Q9UQM7); assay: Inhibition of human recombinant CaMK2a at 40 nM related to control ULK1

Calcium/calmodulin-dependent protein kinase kinase 2 (Homo sapiens), sequence (Q96RR4 2-588 limits assumed): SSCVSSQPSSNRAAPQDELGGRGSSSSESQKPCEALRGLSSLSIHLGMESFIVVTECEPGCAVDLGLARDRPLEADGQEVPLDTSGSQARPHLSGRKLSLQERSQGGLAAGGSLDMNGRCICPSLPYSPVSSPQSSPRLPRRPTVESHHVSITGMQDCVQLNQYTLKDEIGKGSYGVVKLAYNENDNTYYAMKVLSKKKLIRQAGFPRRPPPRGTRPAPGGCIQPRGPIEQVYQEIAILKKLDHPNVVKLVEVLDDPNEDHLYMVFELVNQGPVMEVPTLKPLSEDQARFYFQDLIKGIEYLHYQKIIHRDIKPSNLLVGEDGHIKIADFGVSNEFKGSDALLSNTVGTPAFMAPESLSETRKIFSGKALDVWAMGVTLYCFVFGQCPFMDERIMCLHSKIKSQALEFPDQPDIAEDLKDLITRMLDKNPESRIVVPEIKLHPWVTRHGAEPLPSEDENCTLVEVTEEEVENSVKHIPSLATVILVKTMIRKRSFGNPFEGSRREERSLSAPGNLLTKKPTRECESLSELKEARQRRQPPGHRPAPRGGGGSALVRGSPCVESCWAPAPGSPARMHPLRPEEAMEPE

Structure (SMILES): CNC(=O)c1ccccc1Oc1nc(Nc2cc(OC)c(OC)c(OC)c2)ncc1Br
- fold change (FC) [1]: 0
- inhibition [2]: 4%
- fold change (FC) [3]: 0.07
- inhibition [4]: 0%
- fold change (FC) [5]: 0

Structure (SMILES): CC(C)[C@H](NC(=O)c1cc(-c2cnn3cc(-c4ccc(OCCN5CCCCC5)cc4)cnc23)cs1)C(F)(F)F
- fold change (FC) [6]: 0.07
- inhibition [7]: 11%
- fold change (FC) [8]: 0
- inhibition [9]: 6%
- fold change (FC) [10]: 0.35
- inhibition [11]: 0%
- fold change (FC) [12]: 0.09
- inhibition [13]: 2%
- fold change (FC) [14]: 0.48

Structure (SMILES): O=C(N[C@@H](C1CC1)C(F)(F)F)c1cc(-c2cnn3cc(-c4ccc(F)cc4)cnc23)cs1
- fold change (FC) [15]: 0.1
- fold change (FC) [16]: 0.07
- fold change (FC) [17]: 0

From ChEMBL document CHEMBL5653631, “A Potent and Selective ULK1 Inhibitor Suppresses Autophagy and Sensitizes Cancer Cells to Nutrient Stress” (iScience, 2018)
